# Activity calls are given as the source filed them. The rule behind the calls is not given here.
# Tests used:
# [1] = target: T1, Substance-K receptor (Rattus norvegicus) (UniProt P16610); assay: Allosteric modulation of rat NK2 receptor expressed in HEK293 cells assessed as formation of active receptor calcium-triggering conformation at 10 uM in presence of 20nM NKA-Bo by FRET assay; assay type: functional, cell-based
# T1 sequence (whole entry): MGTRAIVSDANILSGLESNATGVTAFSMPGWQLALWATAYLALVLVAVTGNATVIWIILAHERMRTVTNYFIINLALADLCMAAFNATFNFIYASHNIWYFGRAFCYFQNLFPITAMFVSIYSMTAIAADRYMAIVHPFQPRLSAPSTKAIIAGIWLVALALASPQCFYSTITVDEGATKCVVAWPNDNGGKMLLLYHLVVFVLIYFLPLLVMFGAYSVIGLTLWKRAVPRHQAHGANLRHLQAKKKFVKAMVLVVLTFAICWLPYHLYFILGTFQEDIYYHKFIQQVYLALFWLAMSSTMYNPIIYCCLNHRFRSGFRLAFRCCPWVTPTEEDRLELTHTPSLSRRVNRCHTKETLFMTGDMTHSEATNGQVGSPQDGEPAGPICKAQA
# How it was run: (§1)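 HEK293 cells stably expressing EGFP-fused rat NK2 receptor (hygromycin B 500 μg/mL selection) are suspended in Hepes-BSA buffer, pH 7.4, with protease inhibitors. EGFP emission is read at 510 nm with 470 nm excitation. 20 nM NKA-Bo is added at 50 s, compound (10 μM) at 450 s for 150 s, then excess unlabeled NKA at 600 s.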
# [2] = target: T1, Substance-K receptor (Rattus norvegicus); assay: Allosteric modulation of rat NK2 receptor expressed in HEK293 cells assessed as enhancement of neurokinin A-induced intracellular calcium level at 20 uM by spectrofluorimetry; assay type: functional, cell-based
# [3] = target: T1, Substance-K receptor (Rattus norvegicus); assay: Allosteric modulation of rat NK2 receptor expressed in HEK293 cells assessed as reduction of neurokinin A-induced cAMP production at 10 uM by radioimmunoassay; assay type: functional, cell-based; parameters: scale not given: the % may be the effect or the level left
# How it was run: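 HEK293 cells expressing NK2 receptor are seeded at 50000 on collagen-coated wells and cultured 3 days (~80% confluency). They are stimulated with increasing NKA concentrations with or without 10 μM compound. The reaction is stopped with ice-cold 0.2 M HCl and cAMP is measured by radioimmunoassay. Values are mean ± SD of six determinations; the change in maximal response amplitude is reported.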
# [4] = target: T1, Substance-K receptor (Rattus norvegicus); assay: Inhibition of NKA-Bo binding to rat NK2 receptor expressed in HEK293 cells at 10 uM by FRET assay relative to neurokinin A; assay type: cell-based; how it was run: as §1
# [5] = target: T1, Substance-K receptor (Rattus norvegicus); assay: Allosteric modulation of rat NK2 receptor expressed in HEK293 cells assessed as formation of active receptor calcium-triggering conformation at 50 uM in presence of 20nM NKA-Bo by FRET assay; assay type: functional, cell-based
# [6] = target: T1, Substance-K receptor (Rattus norvegicus); assay: Allosteric modulation of rat NK2 receptor expressed in HEK293 cells assessed as formation of active receptor cAMP-producing conformation at 10 uM in presence of 20nM NKA-Bo by FRET assay; assay type: functional, cell-based; how it was run: as §1
# [7] = target: T1, Substance-K receptor (Rattus norvegicus); assay: Allosteric modulation of rat NK2 receptor expressed in HEK293 cells assessed as formation of active receptor cAMP-producing conformation at 50 uM in presence of 20nM NKA-Bo by FRET assay; assay type: functional, cell-based
SMILES,Activity [1] [%],inhibition [4] [%],other results
O=C(O)CCCCN(Cc1ccccc1)Cc1ccc2ccccc2c1,44,0,–
c1ccc(CN(Cc2ccc3ccccc3c2)c2ccncn2)cc1,61,34,–
O=C(CN(Cc1ccccc1)Cc1ccc2ccccc2c1)OCCN1CCOCC1,42,0,–
CCOC(=O)CCCCN(Cc1ccccc1)Cc1ccc2ccccc2c1,52,0,–
COc1ccc(CN(CC#N)Cc2ccccc2)cc1,49,0,–
N#CCN(C/C=C/c1ccccc1)Cc1ccccc1,47,0,–
O=C(CN(Cc1ccccc1)Cc1ccc2ccccc2c1)OCCc1ccccc1,46,0,–
c1ccc(CN(Cc2ccc3ccccc3c2)c2ccccn2)cc1,56,17,–
CCCCCCCCCCCCCCCCOC(=O)CN(Cc1ccccc1)Cc1ccc2ccccc2c1,38,0,–
c1ccc(CN(Cc2ccc3ccccc3c2)c2cccnc2)cc1,59,0,–
CN1CCN(C(=O)CN(Cc2ccccc2)Cc2ccc3ccccc3c2)CC1,58,0,–
CCCCNC(=O)CN(Cc1ccccc1)Cc1ccc2ccccc2c1,54,0,–
N#CCN(Cc1ccccc1)Cc1ccc(Cl)cc1,53,0,–
N#CCN(Cc1ccccc1)Cc1cccc(Cl)c1,45,0,–
N#CCN(Cc1ccccc1)Cc1ccc(C(F)(F)F)cc1,48,0,–
O=C(CN(Cc1ccccc1)Cc1ccc2ccccc2c1)N1CCN(c2ccccc2)CC1,43,0,–
O=C(CN(Cc1ccccc1)Cc1ccc2ccccc2c1)N1CCCCC1,44,0,–

# Continued, in another order:
Activity [1] [%],inhibition [4] [%],SMILES,other results
68,0,N#CCCCN(Cc1ccccc1)Cc1ccc2ccccc2c1,Emax [2]: 120%; Activity [3]: 47%
50,0,N#CCN(Cc1ccccc1)Cc1ccc2ccccc2c1,Activity [5]: 95%; Activity [6]: 50%; Activity [7]: 5%; Activity [2]: inactive; Activity [3]: 33%
51,0,CCOC(=O)CN(Cc1ccccc1)Cc1ccc2ccccc2c1,–
35,0,O=C(O)CN(Cc1ccccc1)Cc1ccc2ccccc2c1,–
45,0,N#CCN(Cc1ccc(Br)cc1)Cc1ccc2ccccc2c1,–
47,0,N#CCN(Cc1ccc(I)cc1)Cc1ccc2ccccc2c1,–
51,0,C#CCN(Cc1ccccc1)Cc1ccc2ccccc2c1,–
46,21,N#CCN(Cc1ccccc1)Cc1cnc2ccccc2c1,–
43,0,N#CCN(Cc1ccc2ccccc2c1)Cc1ccccc1Br,–
39,20,N#CCN(Cc1ccc(CCc2ccccc2)cc1)Cc1ccc2ccccc2c1,–
47,0,N#CCN(Cc1ccccc1)Cc1ccc2ccccc2n1,–
53,0,O=C(CN(Cc1ccccc1)Cc1ccc2ccccc2c1)OCCO,–
54,0,COc1ccc(CN(CC#N)Cc2ccc3ccccc3c2)cc1,–
